The experiment concerns the target urease (Canavalia ensiformis, UniProt P07374). Nature of the experiment: Urease inhibition assay. It counts as biochemical. To be noted: IC50 (µM) ± SEM, in-vitro urease inhibition. In outline:
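Test compound and enzyme preincubated in pH 6.8 phosphate buffer for 10 min at 37 °C. Phenol and alkali reagents then added. Absorbance read at 625 nm. Percent inhibition calculated as (control absorbance − sample absorbance)/control absorbance × 100. Run in triplicate, with a standard urease inhibitor as positive control. Values given ± SEM.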

The structures appear in SMILES notation. Several values for one entry are separate records, joined by “and”; a condition that tells them apart may be missing. Equal entries are not always repeated.

Chain of urease (P07374 whole entry, looked up): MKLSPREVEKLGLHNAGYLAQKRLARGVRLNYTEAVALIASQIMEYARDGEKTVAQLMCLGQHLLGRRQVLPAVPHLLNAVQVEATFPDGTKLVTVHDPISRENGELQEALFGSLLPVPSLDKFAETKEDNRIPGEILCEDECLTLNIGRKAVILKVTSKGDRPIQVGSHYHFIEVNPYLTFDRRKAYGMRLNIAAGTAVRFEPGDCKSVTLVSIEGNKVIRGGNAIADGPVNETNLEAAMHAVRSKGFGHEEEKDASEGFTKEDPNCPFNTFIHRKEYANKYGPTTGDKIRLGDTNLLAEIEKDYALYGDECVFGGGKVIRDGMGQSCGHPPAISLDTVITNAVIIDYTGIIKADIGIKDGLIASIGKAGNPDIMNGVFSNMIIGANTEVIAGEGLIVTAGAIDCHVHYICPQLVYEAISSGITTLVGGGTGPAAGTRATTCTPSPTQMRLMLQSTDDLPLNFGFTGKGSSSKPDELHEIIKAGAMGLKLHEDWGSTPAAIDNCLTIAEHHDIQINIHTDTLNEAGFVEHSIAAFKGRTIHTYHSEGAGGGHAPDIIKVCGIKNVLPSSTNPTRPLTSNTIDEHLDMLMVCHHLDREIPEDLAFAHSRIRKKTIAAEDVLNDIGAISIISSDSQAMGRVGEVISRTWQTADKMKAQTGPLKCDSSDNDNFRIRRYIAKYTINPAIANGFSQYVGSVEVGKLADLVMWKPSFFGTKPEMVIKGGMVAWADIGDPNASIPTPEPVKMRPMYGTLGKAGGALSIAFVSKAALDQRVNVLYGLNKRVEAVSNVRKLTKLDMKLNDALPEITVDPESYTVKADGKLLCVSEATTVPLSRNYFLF

Broadly, the IC50 is the point on the concentration scale where inhibition reaches its midpoint. High values mean lower potency, low ones higher potency. In the case of `Clc1ccc(C=NN=C(Cc2ccccc2)c2ccccc2)c(Cl)c1` [Compound 3, 1-(2,4-dichlorobenzylidene)-2-(1,2-diphenylethylidene)hydrazine], the IC50 turned out to be 22.2 ± 0.42 µM.

On to `O=[N+]([O-])c1ccc(C=NN=C(Cc2ccccc2)c2ccccc2)cc1` [Compound 4, 1-(1,2-diphenylethylidene)-2-(4-nitrobenzylidene)hydrazine], for which half-maximal inhibition (IC50) required 26.11 ± 0.22 µM. The IC50 values of the last two compounds are within 1.5-fold of each other.

Turning to `O=[N+]([O-])c1ccc(O)c(C=NN=C(Cc2ccccc2)c2ccccc2)c1` [Compound 5, 1-(1,2-diphenylethylidene)-2-(2-hydroxy-5-nitrobenzylidene)hydrazine], the IC50 turned out to be 34.3 ± 0.65 µM. This IC50 and that of the compound before are within 1.5-fold of each other. On to `Clc1ccc(C=NN=C(Cc2ccccc2)c2ccccc2)cc1` [Compound 6, 1-(4-chlorobenzylidene)-2-(1,2-diphenylethylidene)hydrazine], for which the concentration for half-maximal inhibition (IC50) stood at 28.11 ± 0.22 µM.

`CSc1ccc(C=NN=C(Cc2ccccc2)c2ccccc2)cc1` [Compound 7, 1-(1,2-diphenylethylidene)-2-(4-(methylthio)benzylidene)hydrazine]: the IC50 was 45.9 µM and 48.3 µM. With `Cc1ccc(C=NN=C(Cc2ccccc2)c2ccccc2)cc1` [Compound 8, 1-(1,2-diphenylethylidene)-2-(4-methylbenzylidene)hydrazine], the half-inhibitory concentration (IC50) was 47.9 µM and 45.9 µM. For the compound `Oc1ccc(C=NN=C(Cc2ccccc2)c2ccccc2)cc1` [Compound 9, 1-(1,2-diphenylethylidene)-2-(4-hydroxybenzylidene)hydrazine], the half-maximal inhibitory concentration (IC50) is 48.3 µM and 47.9 µM.

Values taken from publication PMC10345485 (Saudi Pharmaceutical Journal : SPJ, 2023).
